Assay outcomes deposited in PubChem BioAssay by Sanford-Burnham Center for Chemical Genomics.
An excerpt weighted towards active compounds, which were near 2.3% of everything screened.
DNMT1 block: DNMT1 (human) enzyme inhibition; P26358; DNMT1 molecular beacon, Hinp1I cleavage, fluorescence; inhibition (reported as % activation of signal), % at 10 µM; 360,000 tested, 0.83% active; AID 588458; in the data active = inhibition above about 50%
STEP inh: blocks human striatal-enriched tyrosine phosphatase; P54829; AID 588621; 360,000 tested, 0.25% active; inhibition, % at 20 µM; recombinant STEP, OMFP fluorogenic substrate, fluorescence;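 active = inhibition at 20 µM, scaled per plate between control wells, above about 37%, limit read from the data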;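 note: 0% = DMSO with enzyme and substrate and 100% = substrate only without enzyme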
Target sequence (P54829 whole entry, looked up): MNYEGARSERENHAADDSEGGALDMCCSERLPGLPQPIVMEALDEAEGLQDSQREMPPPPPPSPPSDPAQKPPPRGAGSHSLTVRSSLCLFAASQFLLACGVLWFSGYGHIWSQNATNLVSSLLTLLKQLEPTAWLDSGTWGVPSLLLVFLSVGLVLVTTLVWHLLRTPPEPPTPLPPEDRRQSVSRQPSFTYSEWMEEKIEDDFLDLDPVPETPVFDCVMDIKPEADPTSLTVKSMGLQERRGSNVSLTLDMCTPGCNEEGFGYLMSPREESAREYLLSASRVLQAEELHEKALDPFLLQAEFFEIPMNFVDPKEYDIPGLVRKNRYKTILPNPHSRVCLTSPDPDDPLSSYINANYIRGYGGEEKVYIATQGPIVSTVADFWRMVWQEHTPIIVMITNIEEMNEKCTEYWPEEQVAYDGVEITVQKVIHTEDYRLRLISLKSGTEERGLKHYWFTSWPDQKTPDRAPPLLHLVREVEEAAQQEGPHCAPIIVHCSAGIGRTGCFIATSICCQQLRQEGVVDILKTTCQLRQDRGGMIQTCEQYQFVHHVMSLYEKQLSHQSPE
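medium = Bis-Tris buffer pH 6.0, 2.5 mM DTT, 0.005% Tween 20 | test system = STEP (striatal-enriched tyrosine phosphatase) enzyme, cell-free | measure = normalized % inhibition | compound dosing = 20 µM, 1% DMSO | also added = 25 µM OMFP | schedule = reaction 20 min, ambient temperature | measured by = fluorescence read at 480 nm ex / 540 nm em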
Scp-1 inhibitor: inhibitors of human Scp-1 phosphatase; AID 493091; inhibition, % at 20 µM; Recombinant Scp1, phosphopeptide, malachite green phosphate absorbance; 340,000 tested, 0.88% active; Q9GZU7;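 active = inhibition above about 50% at 20 µM, limit read from the data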;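 note: plate controls were DMSO wells with enzyme for no effect and wells lacking enzyme for full effect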
Target sequence (Q9GZU7 76-261 limits assumed): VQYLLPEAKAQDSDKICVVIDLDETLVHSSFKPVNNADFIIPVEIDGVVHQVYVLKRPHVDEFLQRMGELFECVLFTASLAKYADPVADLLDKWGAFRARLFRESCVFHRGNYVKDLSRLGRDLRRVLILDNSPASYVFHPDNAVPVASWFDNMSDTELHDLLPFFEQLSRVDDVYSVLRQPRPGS
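Test system: SCP-1 catalytic domain; Buffer or medium: Acidic Tris acetate buffer with magnesium and detergent; Also added: Phosphorylated 17-residue peptide substrate; Compound: single 20 µM dose, 1% DMSO; Schedule: enzyme reaction 45 min at room temperature, colour 5 min, stabilisation 30 min; Signal: Phosphate-binding colour reagent, absorbance read at 630 nm.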
Rpn11 inh: inhibitors of human proteasome Rpn11. inhibition, % at 20 µM. 360,000 tested, 0.59% active. human 26S proteasome, Ub4-pepOG fluorescence polarization; 20S core pre-blocked with epoxomicin. AID 588493. O00487;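 active = inhibition at 20 µM, scaled to each plate's controls, above about 33%, limit read from the data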
LMPTP inh: blocks human LMPTP phosphatase; P24666; recombinant LMPTP-A, OMFP fluorogenic substrate, fluorescence intensity; inhibition, % at 20 µM; 360,000 tested, 0.22% active; AID 651560;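 active = compounds that cut the enzyme signal by at least half of the control window in the single-dose screen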;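 note: plate controls were DMSO wells with enzyme plus substrate for no effect and substrate without enzyme for full effect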
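Assay system: LMPTP-A, protein tyrosine phosphatase of low molecular weight / Medium: pH 6.0 Bis-Tris buffer with DTT and Triton X-100 / Schedule: 50 min enzyme reaction at room temperature, protected from light / Measured by: endpoint fluorescence intensity from OMFP dephosphorylation / Read-out basis: % inhibition relative to no-enzyme and uninhibited control wells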
SUMO1 PPI mod: alters human SUMO1 binding to SIM partners; SUMO1 binding to a labelled peptide, TR-FRET, 1 h; AID 602429; inhibition, % at 20 µM; P63165; 360,000 tested, 0.33% active; in the data active = inhibition above about 37%
Rpn11 confirm: Rpn11 inhibition confirmation, single concentration | inhibition, % at 20 µM | AID 602318 | purified human 26S proteasome, Ub4-pepOG fluorescence polarization; proteasome pretreated with epoxomicin | shares compounds with Rpn11 inh | 1,900 tested, 29% active
MMP-2 counter: counter-screen for RPN11 inhibitors: inhibition of human MMP-2; shares compounds with Rpn11 inh; recombinant MMP-2, FRET peptide cleavage fluorescence; inhibition, % at 20 µM; 1,900 tested, 4% active; AID 602330;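 note: human MMP-2 activated beforehand with APMA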
Thrombin FP: counter-screen for RPN11 inhibitors: inhibition of bovine thrombin. inhibition, % at 20 µM. bovine thrombin cleavage of Ub4-pepOG, fluorescence polarization. 1,900 tested, 13% active. shares compounds with Rpn11 inh;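 active = mean inhibition at least 40% at 20 µM, or signal 3 deviations below plate average, so some actives read negative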;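 note: plate controls were thrombin with DMSO for no effect and buffer wells lacking thrombin for full effect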
Numbers without * were called inactive; i = inactive; . = not tested or not shown; + = active, no number. Cut-off read from the data, not from the text of the source, unless noted: active = inhibition above about 40%; inactive = the rest.

SMILES | DNMT1 block | STEP inh | Scp-1 inhibitor | Rpn11 inh | LMPTP inh | SUMO1 PPI mod | Rpn11 confirm | MMP-2 counter | Thrombin FP
CCN1C(=O)/C(=C/C=C2/Sc3ccccc3N2CCO)SC1=S | 26 | 9 | -1 | 52* | 1 | -56 | 26 | 18 | 12
O=C(CSc1nc2sc3c(c2c(=O)n1-c1ccccc1)CCCC3)NCc1ccco1 | 32 | 3 | 10 | 7 | 0 | 0 | . | . | .
COc1ccc(/C=c2/sc3n(c2=O)C(c2ccccc2OC)C2=C(N=3)c3ccccc3CC2)cc1O (centres undefined) | -25 | -1 | 5 | 48* | 4 | -7 | 25 | 23 | 0
O=C(COc1ccccc1Cl)Nc1ccc2c(c1)C(=O)NC2=O | 3 | -1 | 3 | 2 | -36 | 1 | . | . | .
O=Cc1c(Cl)[nH]c(=O)n1-c1ccccc1 | 1 | 1 | -8 | -6 | -2 | -6 | . | . | .
Cc1ccc(Nc2nc(-c3ccc(C)cc3)c(CC(=O)O)s2)cc1 | -27 | -3 | -5 | 76* | 1 | 7 | 33 | 10 | 20
NNC(=O)COc1ccc(F)cc1 | -2 | 0 | -10 | 46* | -1 | -2 | 1 | -25 | 0
Cn1c(=O)c2cc(NC(=O)Nc3ccccc3)ccc2n1Cc1ccccc1 | -3 | -1 | . | 6 | 0 | 1 | . | . | .
Cc1ccc(-c2nn(-c3ccccc3)cc2CC(=S)N2CCOCC2)cc1 | -1 | 1 | -8 | 0 | 3 | 27 | . | . | .
CCc1c(C)sc(NC(=O)Cc2ccccc2C)c1C(=O)N1CCOCC1 | 0 | 1 | 1 | -8 | 0 | 4 | . | . | .
COc1ccc(OC)c(CNC(=O)C2CCCN(S(=O)(=O)N3CCC(C)CC3)C2)c1 (centres undefined) | 1 | -2 | -9 | -8 | 1 | 7 | . | . | .
O=C(COc1ccccc1)Nc1cccc2c1CCCC2 | 2 | 6 | 1 | 0 | 1 | 0 | . | . | .
O=C(COc1ccc(/C=N/NC(=O)c2cc3ccccc3o2)cc1Cl)Nc1ccccc1 | 71* | 54* | 80* | + | 32 | -2 | 0 | -62 | -12
COc1cccc(N2CCN(Cc3nc4scc(-c5ccccc5)c4c(=O)[nH]3)CC2)c1 | -7 | -1 | 3 | 53* | 1 | 3 | 12 | 30 | 22
CC(=O)OCC1OC(n2c(-c3ccc(Cl)cc3)ccc(C#N)c2=S)C(OC(C)=O)C(OC(C)=O)C1OC(C)=O (centres undefined) | 11 | 7 | -3 | 44* | 0 | -50 | 17 | -38 | 8
Cc1ccc(NC(=O)CN2C(=O)N/C(=C\c3ccco3)C2=O)cc1 | -3 | -1 | -7 | 46* | -1 | -20 | -9 | -7 | -11
COc1ccc(N=C2S/C(=C\c3ccc(C)s3)C(=O)N2CC(C)C)cc1 | 4 | 10 | -8 | 100* | 2 | 0 | -3 | -3 | 3
CC(=O)c1ccc(NC(=O)N2C3CCC2CC(O)(c2cccnc2)C3)cc1 (centres undefined) | -6 | -3 | -1 | 0 | 0 | 0 | . | . | .
O=C(Cc1cccc2ccccc12)Nc1ccc(-c2cc3ccccc3oc2=O)cc1 | -9 | 3 | 20 | 43* | 1 | 30 | 10 | -9 | -7
O=C1N/C(=N/Nc2ccccc2)S/C1=C\c1ccccc1 | -9 | -7 | 6 | 66* | 1 | -11 | 28 | 37 | 15
C=CCSc1ncc(C(=O)OCC)c(N)n1 | 1 | -3 | -1 | -2 | 3 | 2 | . | . | .
O=C(NCc1n[nH]c(=S)n1-c1ccccc1)c1ccc(S(=O)(=O)N2CCOCC2)cc1 | 2 | 1 | -2 | -2 | -1 | -7 | . | . | .
O=C1Nc2ccccc2OCc2c1cccc2[N+](=O)[O-] | 1 | 15 | -2 | 34* | -1 | -23 | -11 | 4 | -24
COc1ccc(C2C(C#N)=C(N)Oc3cc(C)n(Cc4ccco4)c(=O)c32)cc1 (centres undefined) | 33 | -3 | -1 | 46* | 0 | 18 | 23 | -23 | 6
NS(=O)(=O)c1cccc(C(=O)OCC(=O)NC2CCCc3ccccc32)c1 (centres undefined) | 9 | 4 | 18 | 3 | 3 | 2 | . | . | .
SMILES | DNMT1 block | STEP inh | Scp-1 inhibitor | Rpn11 inh | LMPTP inh | SUMO1 PPI mod | Rpn11 confirm | MMP-2 counter | Thrombin FP
COc1cc(/C=C2/SC(=Nc3ccc(O)cc3)NC2=O)ccc1O | 1 | -5 | -7 | 76* | 1 | 13 | 70* | -9 | 64*
COCc1ccc(-c2ccc3c(c2)c(C#Cc2ccsc2)c(-c2cc(OC)cc(OC)c2)n3C)cc1 | -1 | -1 | -12 | 7 | 3 | 6 | . | . | .
COc1ccc(NS(=O)(=O)c2cc([N+](=O)[O-])ccc2N/N=C/c2c(C)[nH]c3ccccc23)cc1 | -7 | -1 | -12 | 65* | 8 | -8 | 44* | -26 | -16
C=CCN1C(=O)/C(=C/c2ccc(OC)cc2)S/C1=N/c1nccs1 | 2 | -2 | -4 | 6 | 0 | -3 | . | . | .
Nc1cc2nc[nH]c2cc1N | -23 | 19 | 3 | 45* | 16 | 34 | -19 | 3 | -29
COc1ccc(NC(=O)CSCC(=O)N(C)Cc2ccc3c(c2)OCCO3)cc1 | 3 | -2 | -7 | -2 | 0 | 6 | . | . | .
COCC(C)NC(=O)CCSc1nc(-c2ccc(OC)cc2)cc(C(F)(F)F)n1 (centres undefined) | -7 | -1 | 0 | 86* | 0 | 4 | -14 | -22 | -28
CC(C)CN(C(=O)c1cc(Cl)nc2ccccc12)C1CCS(=O)(=O)C1 (centres undefined) | 1 | -1 | 7 | -4 | 0 | -1 | . | . | .
CC(=O)COc1ccc2oc(=O)cc(-c3cc4ccccc4o3)c2c1 | -4 | 3 | -8 | -13 | 4 | -39 | . | . | .
COc1ccccc1NC(=O)C1=C(C)Nc2ncnn2C1c1cccs1 (centres undefined) | 6 | 2 | 4 | 78* | 0 | 2 | -11 | -6 | -12
Cc1[nH]c2ccccc2c1/C=N/Nc1ccccc1[N+](=O)[O-] | -6 | 4 | -9 | 0 | 4 | -21 | . | . | .
